Source: ChEMBL document CHEMBL4715736, “Identification of anticancer agents based on the thieno[2,3-b]pyridine and 1H-pyrazole molecular scaffolds” (2016)

Columns and labels:
Assay type in all cases: functional
Conditions in all cases: read-out: Activity
[1] = test system: MCF7; assay: Growth inhibition of human MCF7 cells assessed as cell growth at 10 uM incubated for 48 hrs by sulforhodamine B assay relative to control
Method in brief: (§1)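 Submitted to the NCI Developmental Therapeutics Program for the NCI60 human tumour cell line panel. First screen at a single 10 µM concentration. Read-out is growth relative to untreated control cells set at 100%.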

[2] = test system: Hs-578T; assay: Growth inhibition of human Hs-578T cells assessed as cell growth at 10 uM incubated for 48 hrs by sulforhodamine B assay relative to control; method in brief: as §1
[3] = test system: OVCAR-5; assay: Growth inhibition of human OVCAR-5 cells assessed as cell growth at 10 uM incubated for 48 hrs by sulforhodamine B assay relative to control
Method in brief: (§2)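 Run by the NCI Developmental Therapeutics Program as part of its 60-line human tumour panel. Each compound tested at a single 10 µM dose. Growth expressed as % relative to untreated control cells (100%).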

[4] = test system: ACHN; assay: Growth inhibition of human ACHN cells assessed as cell growth at 10 uM incubated for 48 hrs by sulforhodamine B assay relative to control
Method in brief: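 NCI Developmental Therapeutics Program NCI60 human tumour cell line panel, one-dose primary screen with every compound at 10 µM. Growth is expressed as % of untreated control cells (100%).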

[5] = test system: A549; assay: Growth inhibition of human A549/ATCC cells assessed as cell growth at 10 uM incubated for 48 hrs by sulforhodamine B assay relative to control
Method in brief: (§3)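 NCI Developmental Therapeutics Program NCI60 panel. Compounds that were active in the 10 µM one-dose screen went on to dose–response testing. Growth at each concentration is expressed relative to untreated control (100%). GI50 (concentration giving 50% of maximal inhibition of proliferation) and TGI (concentration giving total growth inhibition) were derived from the curves.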

[6] = test system: NCI/ADR-RES; assay: Growth inhibition of human NCI/ADR-RES cells assessed as cell growth at 10 uM incubated for 48 hrs by sulforhodamine B assay relative to control; method in brief: as §1
[7] = test system: LOX IMVI; assay: Growth inhibition of human LOX IMVI cells assessed as cell growth at 10 uM incubated for 48 hrs by sulforhodamine B assay relative to control; method in brief: as §1
[8] = test system: T47D; assay: Growth inhibition of human T47D cells assessed as cell growth at 10 uM incubated for 48 hrs by sulforhodamine B assay relative to control; method in brief: as §2
[9] = test system: SW-620; assay: Growth inhibition of human SW-620 cells assessed as cell growth at 10 uM incubated for 48 hrs by sulforhodamine B assay relative to control; method in brief: as §2
[10] = test system: NCI-H322M; assay: Growth inhibition of human NCI-H322M cells assessed as cell growth at 10 uM incubated for 48 hrs by sulforhodamine B assay relative to control; method in brief: as §1
[11] = test system: SK-MEL-28; assay: Growth inhibition of human SK-MEL-28 cells assessed as cell growth at 10 uM incubated for 48 hrs by sulforhodamine B assay relative to control; method in brief: as §2
[12] = test system: HOP-92; assay: Growth inhibition of human HOP-92 cells assessed as cell growth at 10 uM incubated for 48 hrs by sulforhodamine B assay relative to control; method in brief: as §1
[13] = test system: PC-3; assay: Growth inhibition of human PC-3 cells assessed as cell growth at 10 uM incubated for 48 hrs by sulforhodamine B assay relative to control; method in brief: as §2
[14] = test system: OVCAR-8; assay: Growth inhibition of human OVCAR-8 cells assessed as cell growth at 10 uM incubated for 48 hrs by sulforhodamine B assay relative to control; method in brief: as §2
[15] = test system: COLO 205; assay: Growth inhibition of human COLO 205 cells assessed as cell growth at 10 uM incubated for 48 hrs by sulforhodamine B assay relative to control; method in brief: as §3
[16] = test system: SF-268; assay: Growth inhibition of human SF-268 cells assessed as cell growth at 10 uM incubated for 48 hrs by sulforhodamine B assay relative to control; method in brief: as §2
[17] = test system: HCC 2998; assay: Growth inhibition of human HCC 2998 cells assessed as cell growth at 10 uM incubated for 48 hrs by sulforhodamine B assay relative to control; method in brief: as §3
[18] = test system: SF-539; assay: Growth inhibition of human SF-539 cells assessed as cell growth at 10 uM incubated for 48 hrs by sulforhodamine B assay relative to control; method in brief: as §2
[19] = test system: K562; assay: Growth inhibition of human K562 cells assessed as cell growth at 10 uM incubated for 48 hrs by sulforhodamine B assay relative to control; method in brief: as §1
[20] = test system: U-251; assay: Growth inhibition of human U-251 cells assessed as cell growth at 10 uM incubated for 48 hrs by sulforhodamine B assay relative to control; method in brief: as §2
[21] = test system: OVCAR-4; assay: Growth inhibition of human OVCAR-4 cells assessed as cell growth at 10 uM incubated for 48 hrs by sulforhodamine B assay relative to control; method in brief: as §2
[22] = test system: UACC-62; assay: Growth inhibition of human UACC-62 cells assessed as cell growth at 10 uM incubated for 48 hrs by sulforhodamine B assay relative to control; method in brief: as §2
[23] = test system: MDA-MB-435; assay: Growth inhibition of human MDA-MB-435 cells assessed as cell growth at 10 uM incubated for 48 hrs by sulforhodamine B assay relative to control; method in brief: as §1
[24] = test system: CCRF-CEM; assay: Growth inhibition of human CCRF-CEM cells assessed as cell growth at 10 uM incubated for 48 hrs by sulforhodamine B assay relative to control; method in brief: as §3
[25] = test system: OVCAR-3; assay: Growth inhibition of human OVCAR-3 cells assessed as cell growth at 10 uM incubated for 48 hrs by sulforhodamine B assay relative to control; method in brief: as §2
[26] = test system: NCI-H23; assay: Growth inhibition of human NCI-H23 cells assessed as cell growth at 10 uM incubated for 48 hrs by sulforhodamine B assay relative to control; method in brief: as §1
[27] = test system: RPMI-8226; assay: Growth inhibition of human RPMI-8226 cells assessed as cell growth at 10 uM incubated for 48 hrs by sulforhodamine B assay relative to control; method in brief: as §2
[28] = test system: SF-295; assay: Growth inhibition of human SF-295 cells assessed as cell growth at 10 uM incubated for 48 hrs by sulforhodamine B assay relative to control; method in brief: as §2
[29] = test system: DU-145; assay: Growth inhibition of human DU-145 cells assessed as cell growth at 10 uM incubated for 48 hrs by sulforhodamine B assay relative to control; method in brief: as §3
[30] = test system: IGROV-1; assay: Growth inhibition of human IGROV-1 cells assessed as cell growth at 10 uM incubated for 48 hrs by sulforhodamine B assay relative to control; method in brief: as §1
[31] = test system: MDA-MB-468; assay: Growth inhibition of human MDA-MB-468 cells assessed as cell growth at 10 uM incubated for 48 hrs by sulforhodamine B assay relative to control; method in brief: as §1
[32] = test system: MDA-MB-231; assay: Growth inhibition of human MDA-MB-231 cells assessed as cell growth at 10 uM incubated for 48 hrs by sulforhodamine B assay relative to control; method in brief: as §1
[33] = test system: HL-60(TB); assay: Growth inhibition of human HL-60(TB) cells assessed as cell growth at 10 uM incubated for 48 hrs by sulforhodamine B assay relative to control
Method in brief: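 Screened by the NCI Developmental Therapeutics Program on its panel of 60 human tumour cell lines. Compounds were first tested at a single 10 µM dose, and compounds active there went to dose-response curves. Growth is expressed relative to untreated control (100%). GI50 (50% of maximal proliferation inhibition) and TGI (total growth inhibition) were derived from the dose-response data.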

Compound	growth at 10 µM [1]	growth at 10 µM [2]	growth at 10 µM [3]	growth at 10 µM [4]	growth at 10 µM [5]	growth at 10 µM [6]	growth at 10 µM [7]	growth at 10 µM [8]	growth at 10 µM [9]	growth at 10 µM [10]	growth at 10 µM [11]	growth at 10 µM [12]	growth at 10 µM [13]	growth at 10 µM [14]	growth at 10 µM [15]	growth at 10 µM [16]	growth at 10 µM [17]	growth at 10 µM [18]	growth at 10 µM [19]	growth at 10 µM [20]	further results
COc1ccc(S(=O)(=O)n2ccc(-c3ccc4c(c3)CCC(C)(C)O4)n2)cc1OC	64.3%	91.5%	105%	78%	67.1%	56.5%	76.7%	43.7%	79.9%	89.5%	91%	58.3%	69.5%	74.6%	87.1%	85.3%	78.9%	97.2%	53%	79.5%	growth at 10 µM [21]: 46%; growth at 10 µM [22]: 63.9%; growth at 10 µM [23]: 79.6%; growth at 10 µM [24]: 82.2%; growth at 10 µM [25]: 70.9%; growth at 10 µM [26]: 56%; growth at 10 µM [27]: 59%; growth at 10 µM [28]: 63%; growth at 10 µM [29]: 82.6%; growth at 10 µM [30]: 84.3%; growth at 10 µM [31]: 28.4%; growth at 10 µM [32]: 82.5%; growth at 10 µM [33]: 94.7%
CC1(C)CCc2cc(-c3ccn(S(=O)(=O)c4ccc(Cl)cc4Cl)n3)ccc2O1	86.6%	98.8%	97.5%	103%	83.7%	96.1%	104%	76.6%	91.9%	90.5%	102%	57.1%	62.3%	97%	106%	99.5%	99.1%	103%	75.7%	87.9%	growth at 10 µM [21]: 69%; growth at 10 µM [22]: 72.6%; growth at 10 µM [23]: 95.7%; growth at 10 µM [24]: 62.4%; growth at 10 µM [25]: 101%; growth at 10 µM [26]: 98.1%; growth at 10 µM [27]: 79%; growth at 10 µM [28]: 94.4%; growth at 10 µM [29]: 96.9%; growth at 10 µM [30]: 94.5%; growth at 10 µM [31]: 81.5%; growth at 10 µM [32]: 93.3%; growth at 10 µM [33]: 102%
